Source: ChEMBL document CHEMBL2040794, “Synthesis and structure-activity analysis of new phosphonium salts with potent activity against African trypanosomes” (J Med Chem, 2012)
Activity calls are given as the source filed them. The rule behind the calls is not given here.

Columns and labels:
[1] = tested on: Trypanosoma brucei brucei; assay: Antitrypanosomal activity against diminazene-, pentamidine-, and melaminophenyl arsenical-resistant HAPT1-deficient Trypanosoma brucei brucei B48 after 3 days by alamar blue assay; type: functional, organism-based
Procedure, shortened: (§1)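 Bloodstream-form T. b. brucei (wild-type s427; TbAT1-KO, made from s427 by TbAT1 deletion; B48, selected from TbAT1-KO in vitro on pentamidine, lacking functional HAPT1). Cells were exposed to compound for 48 h, then resazurin (Alamar blue) was added for a further 24 h. A single fluorescence reading gave EC50.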

[2] = Inhibition of Trypanosoma brucei brucei HAPT1 assessed as [3H]-pentamidine uptake after 60 secs by scintillation counting
Procedure, shortened: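 HAPT1 transport: late-log T. b. brucei grown in HMI-9 + 10% FBS, washed into HEPES/bicarbonate assay buffer with 14 mM glucose, pH 7.3. [³H]-pentamidine at 30 nM final for 60 s with inhibitor; stopped with 2 mM ice-cold unlabeled pentamidine and spin through oil. Scintillation counting, sigmoid fit for Ki; triplicates, ≥3 independent experiments.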

[3] = Inhibition of Trypanosoma brucei brucei LAPT1 assessed as [3H]-pentamidine uptake after 120 secs by scintillation counting
Procedure, shortened: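 LAPT1 transport: late-log trypanosomes from HMI-9/10% FBS culture washed into pH 7.3 HEPES-bicarbonate-glucose buffer; 1 μM final [³H]-pentamidine uptake over 120 s with competitor. Uptake terminated with 2 mM ice-cold pentamidine and oil centrifugation; counted by scintillation, Ki from sigmoid curves; triplicate, at least three separate occasions.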

[4] = tested on: Trypanosoma brucei brucei; assay: Antitrypanosomal activity against diminazene aceturate-resistant TbAT1 gene-deficient Trypanosoma brucei brucei AT1-KO after 3 days by alamar blue assay; type: functional, organism-based; procedure, shortened: as §1
[5] = tested on: Trypanosoma brucei brucei; assay: Resistance factor, ratio of EC50 for diminazene-, pentamidine-, and melaminophenyl arsenical-resistant HAPT1-deficient Trypanosoma brucei brucei B48 to EC50 for wild type Trypanosoma brucei brucei Lister 427; type: functional
Procedure, shortened: (§2)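 Resistance factor is the EC50 in the resistant line (TbAT1-KO or B48) divided by the EC50 in wild-type s427. […] Resistant and wild-type EC50s were compared by Student t-test.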

[6] = tested on: Trypanosoma brucei brucei; assay: Resistance factor, ratio of EC50 for diminazene aceturate-resistant TbAT1 gene-deficient Trypanosoma brucei brucei AT1-KO to EC50 for wild type Trypanosoma brucei brucei Lister 427; type: functional; procedure, shortened: as §2
[7] = tested on: Trypanosoma brucei brucei; assay: Antitrypanosomal activity against wild type Trypanosoma brucei brucei Lister 427 after 3 days by alamar blue assay; type: functional, organism-based; procedure, shortened: as §1
L6 = assay: Cytotoxicity against rat L6 cells after 72 hrs by alamar blue assay; type: cell-based
[8] = Cytotoxicity against human HEK cells after 3 days by alamar blue assay; type: cell-based, HEK293; settings: Homo sapiens, HEK293, 72 h
Procedure, shortened: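 Human embryonic kidney cells tested by resazurin (Alamar blue) assay: 48 h with compound, then 24 h more after dye addition, single reading; EC₅₀ derived.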

[9] = tested on: Trypanosoma brucei rhodesiense; assay: Antitrypanosomal activity against Trypanosoma brucei rhodesiense STIB900 infected in rat L6 cells after 72 hrs by alamar blue assay; type: functional, organism-based
[10] = Selectivity index, ratio of EC50 for rat L6 cells to EC50 for Trypanosoma brucei rhodesiense STIB900; type: toxicity, cell-based; settings: for selectivity ratio: L6 cells, read-out: Ratio EC50
Procedure, shortened: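 Ratio of EC₅₀ in L6 cells to EC₅₀ against T. b. rhodesiense STIB900, both from Alamar blue assays.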

[11] = Selectivity index, ratio of EC50 for human HEK cells to EC50 for wild type Trypanosoma brucei brucei Lister 427; type: toxicity, cell-based, HEK293; settings: for selectivity ratio: HEK cells, read-out: Ratio EC50
Procedure, shortened: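 Ratio of EC₅₀ in HEK cells to EC₅₀ in wild-type T. b. brucei s427, both from resazurin assays.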

[12] = tested on: Trypanosoma brucei brucei; assay: Antitrypanosomal activity against Trypanosoma brucei brucei bloodstream forms assessed as decrease in cell count at 0.25 uM treated for 48 hrs followed by washout after 30 mins and measured after 48 hrs by hemocytometric analysis; type: functional, organism-based
Procedure, shortened: (§3)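 T. b. brucei bloodstream forms seeded at 10⁵ cells/mL with 0.25 μM compound; drug removed by centrifugation (1100g) after 30 min or 4 h and cells resuspended in drug-free fresh medium, or fresh medium still containing 0.25 μM compound; drug-free control run alongside. Growth followed over 48 h by microscopic hemocytometer counts in triplicate, averages reported.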

[13] = tested on: Trypanosoma brucei brucei; assay: Antitrypanosomal activity against Trypanosoma brucei brucei bloodstream forms assessed as decrease in cell count at 0.25 uM treated for 48 hrs followed by washout after 4 hrs measured after 44 hrs by hemocytometric analysis; type: functional, organism-based; procedure, shortened: as §3
[14] = tested on: Trypanosoma brucei brucei; assay: Antitrypanosomal activity against Trypanosoma brucei brucei bloodstream forms assessed as decrease in cell count at 0.25 uM treated for 48 hrs followed by washout after 4 hrs by hemocytometric analysis; type: functional, organism-based; procedure, shortened: as §3
[15] = Trypanosoma brucei, AT1-KO, 72 h
[16] = Trypanosoma brucei, Lister 427, 72 h
[17] = Trypanosoma brucei, STIB900, 72 h

## N=C(N)c1ccc(OCCCCCOc2ccc(C(=N)N)cc2)cc1 [PENTAMIDINE]
[1]; Trypanosoma brucei, B48, 72 h
  EC50: 567 nM
[2]
  Ki: 0.036 µM
[3]
  Ki: 56.2 µM
[4]; [15]
  EC50: 9 nM
[5]
  Ratio EC50: 70.9
[6]
  Ratio EC50: 1.1
[7]; [16]
  EC50: 8 nM

## CC(=O)N(c1ccc(C[P+](c2ccc(C)cc2)(c2ccc(C)cc2)c2ccc(C)cc2)cc1)c1ccc(C[P+](c2ccc(C)cc2)(c2ccc(C)cc2)c2ccc(C)cc2)cc1.[Br-].[Br-]
L6; Rattus norvegicus, L6, 72 h
  EC50: 21.8 µM
[8]
  EC50: > 300 µM
[1]; Trypanosoma brucei, B48, 72 h
  EC50: 290 nM
[2]
  Ki: 9.2 µM
[9]; [17]
  EC50: 159 nM
[3]
  Ki: 3.6 µM
[10]
  selectivity ratio: 137
[4]; [15]
  EC50: 300 nM
[5]
  Ratio EC50: 0.9
[6]
  Ratio EC50: 0.9
[7]; [16]
  EC50: 320 nM
[11]
  selectivity ratio: > 930

## O=C(c1ccc(C[P+](c2ccccc2)(c2ccccc2)C2CCCCC2)cc1)c1ccc(C[P+](c2ccccc2)(c2ccccc2)C2CCCCC2)cc1.[Br-].[Br-]
L6; Rattus norvegicus, L6, 72 h
  EC50: 65.8 µM
[8]
  EC50: > 300 µM
[1]; Trypanosoma brucei, B48, 72 h
  EC50: 330 nM
[9]; [17]
  EC50: 430 nM
[3]
  Ki: 19 µM
[10]
  selectivity ratio: 155
[4]; [15]
  EC50: 410 nM
[5]
  Ratio EC50: 1.1
[6]
  Ratio EC50: 1.4
[7]; [16]
  EC50: 300 nM
[11]
  selectivity ratio: > 1000

## Cc1ccc(C[P+](c2ccccc2)(c2ccccc2)c2ccccc2)cc1.[Br-]
L6; l6
  EC50: 12.9 µM
[1]
  EC50: 22 nM
[9]
  EC50: 364 nM
[3]
  Ki: 25 µM
[10]; l6
  Ratio EC50: 35.5
[4]
  EC50: 33 nM
[5]
  Ratio EC50: 0.5
[6]
  Ratio EC50: 0.8
[7]
  EC50: 43 nM
[11]; hek293
  Ratio EC50: > 7000

## Cc1ccc([P+](Cc2ccc(Cc3ccc(C[P+](c4ccccc4)(c4ccccc4)c4ccc(C)cc4)cc3)cc2)(c2ccccc2)c2ccccc2)cc1.[Br-].[Br-]
L6; Rattus norvegicus, L6, 72 h
  EC50: 4.47 µM
[8]
  EC50: > 300 µM
[1]; Trypanosoma brucei, B48, 72 h
  EC50: 180 nM
[9]; [17]
  EC50: 200 nM
[3]
  Ki: 20 µM
[10]
  selectivity ratio: 22
[4]; [15]
  EC50: 190 nM
[5]
  Ratio EC50: 0.7
[6]
  Ratio EC50: 0.8
[7]; [16]
  EC50: 240 nM
[11]
  selectivity ratio: > 1250

## Cc1ccc([P+](Cc2ccc(Oc3ccc(C[P+](c4ccc(C)cc4)(c4ccc(C)cc4)c4ccc(C)cc4)cc3)cc2)(c2ccc(C)cc2)c2ccc(C)cc2)cc1.[Br-].[Br-]
L6; Rattus norvegicus, L6, 72 h
  EC50: 2.34 µM
[8]
  EC50: 85.7 µM
[12]
  Activity: inactive
[13]
  Activity: Active
[1]; Trypanosoma brucei, B48, 72 h
  EC50: 21 nM
[9]; [17]
  EC50: 170 nM
[10]
  selectivity ratio: 14
[4]; [15]
  EC50: 25 nM
[5]
  Ratio EC50: 0.8
[6]
  Ratio EC50: 1
[7]; [16]
  EC50: 24 nM
[11]
  selectivity ratio: 3570
[14]
  Activity: Active

## CCCCCC[P+](CCCCCC)(CCCCCC)Cc1ccc(C(=O)c2ccc(C[P+](CCCCCC)(CCCCCC)CCCCCC)cc2)cc1.[Br-].[Br-]
L6; Rattus norvegicus, L6, 72 h
  EC50: 1.11 µM
[8]
  EC50: 16.6 µM
[1]; Trypanosoma brucei, B48, 72 h
  EC50: 35 nM
[9]; [17]
  EC50: 112 nM
[3]
  Ki: 25 µM
[10]
  selectivity ratio: 10
[4]; [15]
  EC50: 47 nM
[5]
  Ratio EC50: 0.9
[6]
  Ratio EC50: 1.2
[7]; [16]
  EC50: 38 nM
[11]
  selectivity ratio: 438

## CCCCCC[P+](CCCCCC)(CCCCCC)Cc1ccc(Cc2ccc(C[P+](CCCCCC)(CCCCCC)CCCCCC)cc2)cc1.[Br-].[Br-]
L6; Rattus norvegicus, L6, 72 h
  EC50: 0.964 µM
[8]
  EC50: 18.1 µM
[12]
  Activity: inactive
[13]
  Activity: Active
[1]; Trypanosoma brucei, B48, 72 h
  EC50: 39 nM
[9]; [17]
  EC50: 180 nM
[3]
  Ki: 9.5 µM
[10]
  selectivity ratio: 5
[4]; [15]
  EC50: 33 nM
[5]
  Ratio EC50: 1.2
[6]
  Ratio EC50: 1
[7]; [16]
  EC50: 33 nM
[11]
  selectivity ratio: 543
[14]
  Activity: Active

## C[P+](C)(C)Cc1ccc(C(=O)c2ccc(C[P+](C)(C)C)cc2)cc1
L6; Rattus norvegicus, L6, 72 h
  EC50: > 173 µM
[1]; Trypanosoma brucei, B48, 72 h
  EC50: > 100000 nM
[2]
  Ki: > 250 µM
[9]; [17]
  EC50: 127000 nM
[3]
  Ki: > 250 µM
[4]; [15]
  EC50: > 100000 nM
[7]; [16]
  EC50: > 100000 nM

## O=C(c1ccc(C[P+](C2CCCCC2)(C2CCCCC2)C2CCCCC2)cc1)c1ccc(C[P+](C2CCCCC2)(C2CCCCC2)C2CCCCC2)cc1.[Br-].[Br-]
L6; Rattus norvegicus, L6, 72 h
  EC50: 32.7 µM
[8]
  EC50: > 300 µM
[1]; Trypanosoma brucei, B48, 72 h
  EC50: 250 nM
[9]; [17]
  EC50: 197 nM
[3]
  Ki: 39 µM
[10]
  selectivity ratio: 166
[4]; [15]
  EC50: 230 nM
[5]
  Ratio EC50: 1.8
[6]
  Ratio EC50: 1.6
[7]; [16]
  EC50: 140 nM
[11]
  selectivity ratio: > 2100

## O=C(c1ccc(C[P+](c2ccccc2)(c2ccccc2)c2ccccc2)cc1)c1ccc(C[P+](c2ccccc2)(c2ccccc2)c2ccccc2)cc1.[Br-].[Br-]
L6; Rattus norvegicus, L6, 72 h
  EC50: 73.3 µM
[8]
  EC50: > 300 µM
[1]; Trypanosoma brucei, B48, 72 h
  EC50: 380 nM
[9]; [17]
  EC50: 260 nM
[3]
  Ki: 49 µM
[10]
  selectivity ratio: 282
[4]; [15]
  EC50: 360 nM
[5]
  Ratio EC50: 1.6
[6]
  Ratio EC50: 1.5
[7]; [16]
  EC50: 240 nM
[11]
  selectivity ratio: > 1250

## CC(C)[P+](Cc1ccc(Oc2ccc(C[P+](c3ccccc3)(c3ccccc3)C(C)C)cc2)cc1)(c1ccccc1)c1ccccc1.[Br-].[Br-]
L6; Rattus norvegicus, L6, 72 h
  EC50: 5 µM
[8]
  EC50: > 300 µM
[1]; Trypanosoma brucei, B48, 72 h
  EC50: 330 nM
[9]; [17]
  EC50: 585 nM
[10]
  selectivity ratio: 8.6
[4]; [15]
  EC50: 330 nM
[5]
  Ratio EC50: 1
[6]
  Ratio EC50: 1
[7]; [16]
  EC50: 330 nM
[11]
  selectivity ratio: > 900
